In ChEMBL document CHEMBL1141352, “Microbial transformation of cephalomannine by Luteibacter sp” (J Nat Prod, 2007) one finds IC50 data, which are given here for eight molecules.

pIC50: −log10 of the molar value.

A word on the pIC50: it is −log10 of the IC50, conventionally taken in molar units. A higher pIC50 goes with a small IC50.

Common to all, as to assay type: functional, cell-based
The subject of experiment [1] is A2780. Briefly: Cytotoxicity against human A2780 cells by MTT assay. The method in brief: (§1)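 Cells kept in RPMI 1640 with 10% FBS, penicillin 100 units/mL and streptomycin 100 μg/mL, at 37 °C in humidified 5% CO2. Seeded at 1200 cells/well; compounds added after 24 h and incubated 96 h. Tested at 10^-5 to 10^-9 M (five concentrations) from DMSO stocks, with 0.1% DMSO final, in triplicate wells. Viability by MTT formazan absorbance at 570 nm.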
In general terms: Formazan colour is commonly taken as a measure of viable cells.

For experiment [2], the system named is Bel-7402. Briefly: Cytotoxicity against human Bel7402 cells by MTT assay. Summed up:
as §1

The test system of experiment [3] is BGC-823. Put plainly: Cytotoxicity against human BGC823 cells by MTT assay. The method in brief: as §1
Experiment [4] deals with HCT-8. Briefly: Cytotoxicity against human HCT8 cells by MTT assay. Summed up:
as §1

Experiment [5] deals with A549. Briefly: Cytotoxicity against human A549 cells by MTT assay. The method in brief:
as §1

On to `C/C=C(\C)C(=O)N[C@@H](c1ccccc1)[C@@H](O)C(=O)O[C@H]1C[C@@]2(O)[C@@H](OC(=O)c3ccccc3)[C@@H]3[C@]4(OC(C)=O)CO[C@@H]4C[C@H](O)[C@@]3(C)C(=O)[C@H](OC(C)=O)C(=C1C)C2(C)C` [CEPHALOMANNINE], for which the negative-log IC50 (pIC50) in experiment [1] was 7.00; in experiment [2] it was 6.04; in experiment [3], 7.00; in experiment [4], 6.51; in experiment [5], 7.00.
In the case of `CC(=O)O[C@@]12CO[C@@H]1C[C@@H](O)[C@@]1(C)C(=O)C(=O)C3=C(C)[C@@H](O)C[C@@](O)([C@@H](OC(=O)c4ccccc4)[C@H]21)C3(C)C`, the pIC50 was 5.31 in experiment [1]; under 5.00 in experiment [2]; 5.86 in experiment [3]; under 5.00 in experiment [4]; under 5.00 in experiment [5].
On to `C/C=C(/C)C(=O)N[C@@H](c1ccccc1)[C@@H](O)C(=O)O[C@H]1C[C@@]2(O)[C@@H](OC(=O)c3ccccc3)[C@@H]3[C@]4(OC(C)=O)CO[C@@H]4C[C@@H](O)[C@@]3(C)C(=O)[C@H](O)C(=C1C)C2(C)C`, for which the pIC50 is 6.46 in experiment [1]; 5.45 in experiment [2]; 6.10 in experiment [3]; 5.65 in experiment [4]; 5.49 in experiment [5].
The corresponding values for `C/C=C(\C)C(=O)N[C@@H](c1ccccc1)[C@@H](O)C(=O)O[C@H]1C[C@@]2(O)[C@@H](OC(=O)c3ccccc3)[C@@H]3[C@]4(OC(C)=O)CO[C@@H]4C[C@H](O)[C@@]3(C)C(=O)[C@H](O)C(=C1C)C2(C)C` are 7.05, 5.57, 7.00, 5.48 and under 5.00.
For `CC(=O)O[C@H]1C(=O)[C@]2(C)[C@@H](O[C@H]3OC[C@@H](O)[C@H](O)[C@H]3O)C[C@H]3OC[C@@]3(OC(C)=O)[C@H]2[C@H](OC(=O)c2ccccc2)[C@]2(O)C[C@H](O)C(C)=C1C2(C)C`, the pIC50 in experiment [1], in experiment [2], in experiment [3], in experiment [4] and in experiment [5] was under 5.00 throughout.
For `CC(=O)O[C@H]1C(=O)[C@@]2(C)[C@H]([C@H](OC(=O)c3ccccc3)[C@]3(O)C[C@H](OC(=O)[C@H](O)[C@@H](NC(=O)c4ccccc4)c4ccccc4)C(C)=C1C3(C)C)[C@]1(OC(C)=O)CO[C@@H]1C[C@@H]2O` [PACLITAXEL], the negative logarithm of the IC50 (pIC50) was 8.20 in experiment [1]; 7.00 in experiment [2]; 8.15 in experiment [3]; 7.43 in experiment [4]; 7.72 in experiment [5].
With `CCC(C)C(=O)N[C@@H](c1ccccc1)[C@@H](O)C(=O)O[C@H]1C[C@@]2(O)[C@@H](OC(=O)c3ccccc3)[C@@H]3[C@]4(OC(C)=O)CO[C@@H]4C[C@@H](O)[C@@]3(C)C(=O)[C@H](OC(C)=O)C(=C1C)C2(C)C` (stereo not given in full), the negative-log IC50 (pIC50) is 6.19 in experiment [1]; 5.48 in experiment [2]; 6.28 in experiment [3]; 5.80 in experiment [4]; 5.65 in experiment [5].
The corresponding values for `C/C=C(/C)C(=O)N[C@@H](c1ccccc1)[C@@H](O)C(=O)O[C@H]1C[C@@]2(O)[C@@H](OC(=O)c3ccccc3)[C@@H]3[C@]4(OC(C)=O)CO[C@@H]4C[C@@H](O)[C@@]3(C)C(=O)[C@H](OC(C)=O)C(=C1C)C2(C)C` are 7.15, 6.16, 7.05, 6.64 and 7.05.
